Rows were chosen to be rich in hits. Some 2.5% of all compounds tested hit in one or more screens of this group.
SIAE primary = human SIAE inhibition, primary screen; Q9HAT2; SIAE FP-Rh probe binding, fluorescence polarization; inhibition, % at 9.66 µM; 370,000 tested, 0.69% active;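 active = inhibition above a cutoff: mean of compounds within the control limits plus 3 SD of those, cut at about 17% in these data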
TCR CD3 inh = inhibitors of human TCR-CD3 interaction | AID 651800 | inhibition, % at 9.4 µM | TAMRA-labeled TCR probe fluorescence, biochemical | 360,000 tested, 0.37% active; in the data active = inhibition above about 19%;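 also: recombinant mutant TCR 2C K166C tagged with TAMRA read by polarization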
PRMT1 FP inh = PRMT1 (human) inhibition, primary screen; Q99873; recombinant PRMT1, activity-based probe fluorescence polarization; inhibition, % at 2.79 µM; 370,000 tested, 1.3% active; AID 652257;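 active = inhibition above about 21% made by adding two undisclosed values, limit read from the data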
HTRA1 inh = inhibitors of human serine peptidase HTRA1. Q92743. AID 504803. inhibition, % at 5.96 µM. 340,000 tested, 0.5% active. recombinant HTRA1, FP-rhodamine activity-based probe, fluorescence polarization; in the data active = inhibition above about 36%
Target sequence (Q92743 whole entry, looked up): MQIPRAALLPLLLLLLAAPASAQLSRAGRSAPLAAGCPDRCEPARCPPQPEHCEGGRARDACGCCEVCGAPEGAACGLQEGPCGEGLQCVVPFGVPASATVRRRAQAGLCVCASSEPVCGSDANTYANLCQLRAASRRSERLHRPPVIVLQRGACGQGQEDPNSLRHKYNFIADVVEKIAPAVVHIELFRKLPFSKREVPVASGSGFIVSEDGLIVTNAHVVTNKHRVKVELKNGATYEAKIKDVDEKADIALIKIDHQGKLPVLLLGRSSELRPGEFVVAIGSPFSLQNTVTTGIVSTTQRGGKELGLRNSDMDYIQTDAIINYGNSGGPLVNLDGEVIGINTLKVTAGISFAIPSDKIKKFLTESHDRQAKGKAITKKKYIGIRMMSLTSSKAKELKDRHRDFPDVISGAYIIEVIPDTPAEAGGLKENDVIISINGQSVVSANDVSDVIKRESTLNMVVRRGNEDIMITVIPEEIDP
ABHD4 inh = inhibits mouse alpha/beta hydrolase domain 4 | 370,000 tested, 0.54% active | AID 720543 | Q8VD66 | purified mABHD4, FP-Rh probe fluorescence polarization | inhibition, % at 8.92 µM;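 active = inhibition exceeding the mean over every tested compound plus 3 SD, cut at about 30% in these data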
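Assay system: mouse ABHD4 enzyme, wild type / Also added: fluorescent activity-based probe FP-Rh / Doses: single nominal dose of 8.92 µM, 0.89% DMSO final / Timing: 45 min compound pre-incubation plus 60 min probe step, 25 °C / Signal: FP readout, ex 525 nm / em 598 nm / Control set: S159A mutant/DMSO as 100%, compound-well median as 0%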
PRMT1 confirm = PRMT1 (human) inhibition, FP confirmation. inhibition, % at 2.79 µM. AID 687036. shares compounds with PRMT1 FP inh. 3,300 tested, 42% active. recombinant His-PRMT1, activity-based probe fluorescence polarization;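 active = mean inhibition across replicates above the hit cutoff derived for the earlier primary screen, cut at about 22% in these data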
Each line names hits and unclear results; the compound was inactive in the other large screens (follow-up assays come after a bar, where shown).

COc1ccccc1C1C2=C(N=c3s/c(=C/c4cccc(OCC(=O)O)c4)c(=O)n31)c1ccccc1CC2 (stereo not given)	PRMT1 FP inh 56 | PRMT1 confirm 22
Cc1ccc(-n2c(SCc3ccc(C(=O)O)cc3)nnc2-c2ccncc2)cc1	none
CCN(CC)c1ccc(N=C2C=CC(=O)C=C2NC(C)=O)cc1	PRMT1 FP inh 54.4 (no result: HTRA1 inh) | PRMT1 confirm inactive
COC(=O)C1=C(N)OC2=C(C(=O)CC(C)(C)C2)C1c1cc2c(cc1Cl)OCO2 (stereo not given)	none
O=C(C1=NN[C@@H]2C(=O)N(Cc3ccccc3)C(=O)[C@H]12)c1ccc([N+](=O)[O-])cc1	none
CC(C(=O)Nc1ccc2c(c1)OCCO2)N1Cc2ccccc2C1=O (stereo not given)	none
O=C(NNC1CC(=O)N(c2ccc3c(c2)OCCO3)C1=O)c1ccc(Cl)cc1 (stereo not given)	PRMT1 FP inh 56 | PRMT1 confirm inactive
CC(=O)N1CCN(C(=S)NC(=O)c2ccc(S(=O)(=O)N3CCOCC3)cc2)CC1	none
Cc1ccc(/C=C/C(=O)Nc2nn[nH]n2)o1	PRMT1 FP inh 35.5 | PRMT1 confirm 54.7
O=C(Nc1cccc(N2C(=O)C=CC2=O)c1)c1cccs1	PRMT1 FP inh 85.8 | PRMT1 confirm 93.5
CCCCCC(=O)N(O)C1CC(=O)N(c2ccccc2)C1=O (stereo not given)	PRMT1 FP inh 83.6 | PRMT1 confirm 85.3
Cc1cccc2sc(=S)[nH]c12	PRMT1 FP inh 28 (no result: HTRA1 inh) | PRMT1 confirm inactive
CCOc1ccc(/C=N/NC(=O)c2cc3ccccc3cc2OC)cc1	none
O=C1CC(Sc2nnnn2-c2ccccc2)C(=O)N1c1cccc(Cl)c1 (stereo not given)	PRMT1 FP inh 74 | PRMT1 confirm 79
N#CC1=C(N)S[C@@H](C(=O)c2ccc(F)cc2)[C@@H]1c1cccs1	PRMT1 FP inh 34.7 | PRMT1 confirm inactive
O=c1c2ccccc2sn1-c1ccc(S(=O)(=O)N2CCCC2)cc1	PRMT1 FP inh 95.2 | PRMT1 confirm 97.0
CC(C)n1c(CNC(=O)c2ccccc2F)nnc1SCC(=O)NC1CCCCC1	PRMT1 FP inh 33 | PRMT1 confirm inactive
COc1ccc(CC(=O)OCC(=O)Nc2ccc3[nH]c(=O)[nH]c3c2)cc1	none
CCCn1c(SCC(=O)N2CC(=O)Nc3ccccc32)nc2ccccc21	PRMT1 FP inh 37.2 | PRMT1 confirm 24.1
O=C(c1ccc(F)cc1F)N1CCC(Oc2cccnc2)CC1	none (no result: TCR CD3 inh, HTRA1 inh)
COc1ccc(/C=C2\Sc3ccc(C(=O)NCc4cccnc4)cc3N(C)C2=O)cc1OC	PRMT1 FP inh 31.9 | PRMT1 confirm inactive
CCc1ccc(N2C(=O)CC(N3CCC(C(=O)OC)CC3)C2=O)cc1 (stereo not given)	PRMT1 FP inh 44.0 | PRMT1 confirm inactive
Cc1cc(C)c2ccc(=S)[nH]c2n1	PRMT1 FP inh 38 | PRMT1 confirm inactive
CCOc1ccccc1NC(=O)CSc1nncc2ccccc12	none
Cc1nc2scc(-c3ccccc3)c2c(=O)n1N=C1C=CC(=O)C=C1	PRMT1 FP inh 89.9 (no result: HTRA1 inh) | PRMT1 confirm 93.7
CC1(OC(=O)CCc2ccccc2)C(=O)C=C2C=C(c3ccc(C#N)cc3)N(Cc3ccco3)C=C2C1=O (stereo not given)	PRMT1 FP inh 28.5 | PRMT1 confirm inactive
O=C(Nc1ccc(C(=O)O)cc1)/C(=C\c1ccco1)NC(=O)c1ccc(Br)o1	PRMT1 FP inh 25 | PRMT1 confirm inactive
O=C(NC1CCCCN(Cc2ccc(Cl)cc2)C1=O)c1ccc(F)c(F)c1 (stereo not given)	none (no result: TCR CD3 inh, HTRA1 inh)
CCOc1ccccc1N1Cc2cc(C)c(C)cc2C1	none
COc1ccc(S(=O)(=O)Nc2cc3c4c(c2)CCN4C(=O)CC3)cc1OC	none
COc1cc(C(=O)NCC2CCCO2)ccc1OCc1ccccc1Cl (stereo not given)	none
O=C1CCSc2c1ccc1ccccc21	PRMT1 FP inh 29 | PRMT1 confirm inactive
Cc1ccc(NC(=O)C2C3C=CC(O3)C2C(=O)O)c(C)c1 (stereo not given)	PRMT1 FP inh 37.1 | PRMT1 confirm inactive
CC(=O)Nc1ccc(S(=O)(=O)NCCC(=O)Nc2ccc(C)c(F)c2)cc1	none
CC1CCCC(NC2CCCCNC2=O)C1 (stereo not given)	PRMT1 FP inh 27 | PRMT1 confirm inactive
NC(=S)N/N=C/c1ccc(-c2cccc([N+](=O)[O-])c2)o1	none
COc1ccc(/C=C/C(=O)OCC(=O)Nc2ccc3[nH]c(=O)[nH]c3c2)cc1OC	none
O=C(CSC1=Nc2ccccc2C2CC=NN12)Nc1ccc(F)cc1Cl (stereo not given)	PRMT1 FP inh 32 | PRMT1 confirm 43
O=C(CCNc1ccc(Br)cc1)c1cccc([N+](=O)[O-])c1	PRMT1 FP inh 28.3 | PRMT1 confirm 23.1
O=C(CCCSc1nc2ccccc2s1)Nc1nccs1	none
C=CCN1C(=O)N/C(=C/c2ccc(C)o2)C1=O	PRMT1 FP inh 63 | PRMT1 confirm 29
COc1ccccc1Nc1n[nH]c(=S)s1	PRMT1 FP inh 47 | PRMT1 confirm inactive
C[C@@H]1/C=C/CC(=O)N[C@H](c2cccc(Br)c2)[C@H](C)/C=C/CC(=O)N[C@@H]1c1cccc(Br)c1	none (no result: TCR CD3 inh, HTRA1 inh)
COc1cc(/C=C(\C#N)c2nc3ccccc3s2)cc([N+](=O)[O-])c1O	none
Cc1cc(-c2n[nH]c(=S)n2N=Cc2cccc(Oc3ccccc3)c2)n[nH]1	none (no result: TCR CD3 inh, HTRA1 inh)
CCC(c1nnc(SCC(=O)NCC2CCCO2)n1Cc1ccccc1)N(C)C (stereo not given)	none
Fc1ccc(Nc2cncc(-c3ccsc3)c2)cc1Cl	PRMT1 FP inh 25.5 (no result: HTRA1 inh) | PRMT1 confirm inactive
COC(=O)c1ccc(/C=C/c2c(-c3ccsc3)oc3ccc(N4CCOCC4)cc23)cc1	none
COc1cc(Cl)c(C)cc1NC(=O)CSc1sc2c(O)cc(=O)[nH]c2c1C#N	PRMT1 FP inh 36 | PRMT1 confirm inactive
CC(=O)Nc1ccc(S(=O)(=O)Nc2nccs2)cc1	none
COCCNc1nc(NCCOC)c2sc(-c3ccccc3)cc2n1	none (no result: HTRA1 inh)
Cc1onc(-c2ccccc2Cl)c1C(=O)OCC(=O)N1CCCCC1	none
CCCc1cc(CN2CCOCC2)c(O)c(CN2CCOCC2)c1O	PRMT1 FP inh 64 | PRMT1 confirm 64
CCC(Oc1ccccc1)C(=O)Nc1nc2ccccc2[nH]1 (stereo not given)	PRMT1 FP inh 26 | PRMT1 confirm inactive
CCc1cccc(C)c1N=Cc1c(O)c2ccccc2oc1=O	none
CCC(=O)c1ccc(OCC(=O)OCC(=O)NCC2CCCO2)cc1 (stereo not given)	none
O=C(Cc1ccc(S(=O)(=O)N2CCOCC2)s1)Nc1nc2c(s1)CCCC2	PRMT1 FP inh 29 | PRMT1 confirm inactive
C(=N\Nc1nc2ccccc2[nH]1)/c1ccccc1	none
